This is an account of results in ChEMBL document CHEMBL1147858, “Short-chain 3-ketoceramides, strong apoptosis inducers against human leukemia HL-60 cells” (Bioorg Med Chem, 2007).

Structures are written as SMILES. The source made the active and inactive calls. No cut-off for these calls is given here.

Common to all, as to type: functional, cell-based
What all share (conditions): Homo sapiens

The subject of experiment [1] is HL-60. The experiment in a line: Antileukemic effect against HL60 cells assessed as cell survival at 1 uM after 6 hrs by MTT assay relative to C2-Cer. In a few lines:
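Serum-free RPMI 1640 HL-60 suspension (0.4–1 × 10^6 cells/mL after two washes), […] per well; compounds added from ethanol stocks (1–20 mM), final EtOH 0.1%, vehicle control 0.1% EtOH; 6 h exposure; MTT (10 µL of 5 mg/mL) added 2 h before end; formazan dissolved with 0.04 M HCl in isopropanol.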
Background: Tetrazolium dyes change colour on reduction, which living cells bring about.

For experiment [2], the system named is HL-60. In words: Induction of apoptosis in HL60 cells assessed as DNA fragmentation at 5uM. In a few lines:
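HL-60 cells (2 × 10^6 cells/2 mL) exposed for various periods, ethanol vehicle; lysed in Tris/EDTA/0.5% Triton X-100, soluble lysate treated with RNase A (0.2 mg/mL, 1 h, 37 °C) then proteinase K (0.2 mg/mL, 50 °C, 30 min); DNA isopropanol-precipitated overnight at −20 °C, run on 2.0% agarose at 50 V, ethidium bromide stained, UV visualized.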

For experiment [3], the system named is HL-60. The experiment in a line: Effect on apoptosis in HL60 cells assessed as caspase-3 activation at 5 uM by Western blot analysis. In a few lines:
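HL-60 cells exposed 2–6 h (also 30–90 min) to compound, ethanol vehicle (final EtOH 0.1%); cells pelleted, PBS-washed twice, lysed in urea/SDS/β-mercaptoethanol buffer, boiled 3 min, run on 14% SDS-PAGE, PVDF blot probed with rabbit polyclonal anti-caspase-3 and alkaline phosphatase-coupled goat anti-rabbit; pro- versus active caspase-3 bands read.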
(In general: In western blotting, separated proteins are transferred to a membrane and probed.)

The subject of experiment [4] is HL-60. In words: Effect on apoptosis in HL60 cells assessed as mitochondrial cytochrome C release at 5 uM by Western blot analysis. In a few lines: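 HL-60 cells (6 × 10^6 cells/mL) treated for various periods, ethanol vehicle; PBS-washed, Dounce-homogenized in HEPES/KCl/EDTA/EGTA/DTT buffer with protease inhibitors; 1000g spin removes nuclei/heavy membranes, mitochondria-rich fraction pelleted, supernatant spun at 100,000g for cytosol; both fractions immunoblotted with anti-cytochrome c.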

`CCCCCCCCCCCCC/C=C/C(=O)[C@H](COC)NC(C)=O`: the result with HL-60 [1], in the experiment with HL-60 [2], in the experiment with HL-60 [3] and in the experiment with HL-60 [4] was Active.
Consider `CCCCCCCCCCC/C=C/C=C/C(=O)[C@H](CO)NC(C)=O`, for which the outcome in the experiment with HL-60 [1] was inactive. In addition, the result in the experiment on HL-60 [3] and with HL-60 [4] was Active.
Regarding `CCCCCCCCCCCCC/C=C/C(=O)[C@H](CO)NC(C)=O`, the outcome with HL-60 [1], in the experiment with HL-60 [2], in the experiment on HL-60 [3] and with HL-60 [4] was Active.
